pIC50, pKd: −log10 of the molar value.
What was measured:
[1] = target: Bromodomain and PHD finger-containing protein 3 (Homo sapiens, UniProt Q9ULD4); assay: Binding affinity to human BRPF3 (E588 to G701 residues) expressed in bacterial expression system by BROMOScan assay
[2] = target: T1, Bromodomain testis-specific protein (Homo sapiens, UniProt Q58F21); assay: Binding affinity to human BRDT bromodomain 2 (K250 to E382 residues) expressed in bacterial expression system by BROMOscan assay
[3] = Clearance in Balb/c mouse at 5 mg/kg, iv by LC-MS/MS analysis; format: ADME, organism-based; conditions: in vivo
In short: (§1)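 Balb/c mice dosed iv at 5.0 mg/kg or po at 25 mg/kg, compound in vehicle of 20% (v/v) PCP and 70% (v/v) PBS. Serial blood samples taken at 0, 5, 15, 30 min and 1, 2, 4, 6, 8, 24 h. Plasma obtained by centrifugation and stored at −80 °C. Analysis by LC-MS/MS, positive-ion MRM. Parameters from noncompartmental analysis.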

Homo sapiens [4] = organism: Homo sapiens; assay: Selectivity index, ratio of Kd for human CECR2 (P423 to D543 residues) to Kd for human BRD2 bromodomain 2 (E348 to D455 residues)
[5] = target: Bromodomain-containing protein 4 (Homo sapiens, UniProt O60885); assay: Binding affinity to human BRD4 bromodomain 2 (K333 to E460 residues) expressed in bacterial expression system by BROMOscan assay
[6] = target: Histone acetyltransferase KAT2A (Homo sapiens, UniProt Q92830); assay: Binding affinity to human GCN5L2 (E726 to K837 residues) expressed in bacterial expression system by BROMOScan assay
Homo sapiens [7] = organism: Homo sapiens; assay: Selectivity index, ratio of Kd for human EP300 (A1040 to G1161 residues) to Kd for human BRD2 bromodomain 2 (E348 to D455 residues)
Homo sapiens [8] = organism: Homo sapiens; assay: Selectivity index, ratio of Kd for human CREBBP (R1081 to G1197 residues) to Kd for human BRD2 bromodomain 2 (E348 to D455 residues)
Homo sapiens [9] = organism: Homo sapiens; assay: Selectivity index, ratio of Kd for human EP300 (A1040 to G1161 residues) to Kd for human BRD3 bromodomain 2 (G306 to P416 residues)
Homo sapiens [10] = organism: Homo sapiens; assay: Selectivity index, ratio of Kd for human CECR2 (P423 to D543 residues) to Kd for human BRDT bromodomain 1 (N21 to E137 residues)
Homo sapiens [11] = organism: Homo sapiens; assay: Selectivity index, ratio of Kd for human EP300 (A1040 to G1161 residues) to Kd for human BRD4 bromodomain 2 (K333 to E460 residues)
[12] = target: Serine/threonine-protein kinase PLK4 (Homo sapiens, UniProt O00444); assay: Inhibition of human PLK4 using casein as substrate in presence of [gamma-33P]-ATP
[13] = target: Histone acetyltransferase p300 (Homo sapiens, UniProt Q09472); assay: Binding affinity to human EP300 (A1040 to G1161 residues) expressed in bacterial expression system by BROMOScan assay
[14] = target: T1, Bromodomain testis-specific protein; assay: Binding affinity to human BRDT bromodomain 1 (N21 to E137 residues) expressed in bacterial expression system by BROMOscan assay
[15] = Drug uptake in tumor of SCID mouse xenografted with human MDA-MB-231 cells at 50 mg/kg administered via oral gavage measured after 6 hrs; format: ADME, organism-based, Neoplasm; conditions: read-out: Drug uptake
In short: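 Limited PK in SCID mice bearing MDA-MB-231 tumors, 50 mg/kg given by oral gavage. Plasma and tumor tissue drug levels measured at two time points per compound. Values are the mean of two mice/tumors per time point.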

[16] = target: Bromodomain and WD repeat-containing protein 1 (Homo sapiens, UniProt Q9NSI6); assay: Binding affinity to human WDR9 bromodomain 2 (A1310 to E1430 residues) expressed in bacterial expression system by BROMOscan assay
[17] = target: T2, Bromodomain-containing protein 3 (Homo sapiens, UniProt Q15059); assay: Binding affinity to human BRD3 bromodomain 2 (G306 to P416 residues) expressed in bacterial expression system by BROMOscan assay
Homo sapiens [18] = organism: Homo sapiens; assay: Selectivity index, ratio of Kd for human EP300 (A1040 to G1161 residues) to Kd for human BRD4 bromodomain 1 (N44 to E168 residues)
[19] = Oral bioavailability in Balb/c mouse at 25 mg/kg by LC-MS/MS analysis; format: ADME, organism-based; conditions: in vivo; in short: as §1
RS4-11 = assay: Antitumor activity against human RS4:11 cells xenografted in SCID mouse assessed as tumor growth inhibition at 50 mg/kg administered via oral gavage measured on day 35; format: functional; conditions: RS4-11, po, 840 h, read-out: TGI
In short: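 Each SCID mouse received a single dorsal subcutaneous tumor of 5 × 10⁶ RS4;11 or MDA-MB-231 cells in 50% Matrigel. At about 100 mm3, mice were randomised to treatment or vehicle control groups. Dosing was by oral gavage at the stated schedules. Tumor volume was L × W²/2, and body weight was tracked. TGI versus vehicle at end of treatment was tested by unpaired two-tailed t-test.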

[20] = target: Transcription intermediary factor 1-alpha (Homo sapiens, UniProt O15164); assay: Binding affinity to human TRIM24 (P790 to P977 residues) expressed in bacterial expression system by BROMOScan assay
[21] = target: T2, Bromodomain-containing protein 3; assay: Binding affinity to human BRD3 bromodomain 1 (P24 to E144 residues) expressed in bacterial expression system by BROMOscan assay
[22] = target: Bromodomain-containing protein 1 (Homo sapiens, UniProt O95696); assay: Binding affinity to human BRD1 (E556 to A688 residues) expressed in bacterial expression system by BROMOScan assay
Homo sapiens [23] = organism: Homo sapiens; assay: Selectivity index, ratio of Kd for human CREBBP (R1081 to G1197 residues) to Kd for human BRD2 bromodomain 1 (K71 to N194 residues)
[24] = target: Chromatin remodeling regulator CECR2 (Homo sapiens, UniProt Q9BXF3); assay: Binding affinity to human CECR2 (P423 to D543 residues) expressed in bacterial expression system by BROMOscan assay
Homo sapiens [25] = organism: Homo sapiens; assay: Selectivity index, ratio of Kd for human EP300 (A1040 to G1161 residues) to Kd for human BRD3 bromodomain 1 (P24 to E144 residues)
Homo sapiens [26] = organism: Homo sapiens; assay: Selectivity index, ratio of Kd for human CREBBP (R1081 to G1197 residues) to Kd for human BRD3 bromodomain 2 (G306 to P416 residues)
Homo sapiens [27] = organism: Homo sapiens; assay: Selectivity index, ratio of Kd for human CREBBP (R1081 to G1197 residues) to Kd for human BRD4 bromodomain 2 (K333 to E460 residues)
Homo sapiens [28] = organism: Homo sapiens; assay: Selectivity index, ratio of Kd for human CREBBP (R1081 to G1197 residues) to Kd for human BRD4 bromodomain 1 (N44 to E168 residues)

T2 sequence (Q15059 whole entry, the tested form may be a part): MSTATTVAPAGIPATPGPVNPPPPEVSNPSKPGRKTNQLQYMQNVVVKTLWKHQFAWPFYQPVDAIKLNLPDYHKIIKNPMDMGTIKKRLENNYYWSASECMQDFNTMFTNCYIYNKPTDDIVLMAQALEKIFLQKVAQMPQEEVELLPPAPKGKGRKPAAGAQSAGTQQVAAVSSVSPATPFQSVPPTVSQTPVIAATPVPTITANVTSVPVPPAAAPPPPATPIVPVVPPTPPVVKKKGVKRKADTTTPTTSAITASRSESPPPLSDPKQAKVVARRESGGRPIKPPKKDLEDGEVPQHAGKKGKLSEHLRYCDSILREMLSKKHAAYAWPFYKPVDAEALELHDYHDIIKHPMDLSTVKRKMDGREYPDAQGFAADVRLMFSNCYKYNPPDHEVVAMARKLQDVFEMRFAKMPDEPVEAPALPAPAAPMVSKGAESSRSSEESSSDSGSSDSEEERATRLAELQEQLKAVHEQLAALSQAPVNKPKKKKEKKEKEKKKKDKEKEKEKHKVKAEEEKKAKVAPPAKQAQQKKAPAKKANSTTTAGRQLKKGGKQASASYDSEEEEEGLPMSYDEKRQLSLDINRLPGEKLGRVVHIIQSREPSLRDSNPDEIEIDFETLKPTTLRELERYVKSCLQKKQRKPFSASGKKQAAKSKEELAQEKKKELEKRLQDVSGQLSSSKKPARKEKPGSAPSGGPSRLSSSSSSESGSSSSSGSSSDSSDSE
Sequence of Bromodomain-containing protein 1 (O95696 whole entry, the tested form may be a part): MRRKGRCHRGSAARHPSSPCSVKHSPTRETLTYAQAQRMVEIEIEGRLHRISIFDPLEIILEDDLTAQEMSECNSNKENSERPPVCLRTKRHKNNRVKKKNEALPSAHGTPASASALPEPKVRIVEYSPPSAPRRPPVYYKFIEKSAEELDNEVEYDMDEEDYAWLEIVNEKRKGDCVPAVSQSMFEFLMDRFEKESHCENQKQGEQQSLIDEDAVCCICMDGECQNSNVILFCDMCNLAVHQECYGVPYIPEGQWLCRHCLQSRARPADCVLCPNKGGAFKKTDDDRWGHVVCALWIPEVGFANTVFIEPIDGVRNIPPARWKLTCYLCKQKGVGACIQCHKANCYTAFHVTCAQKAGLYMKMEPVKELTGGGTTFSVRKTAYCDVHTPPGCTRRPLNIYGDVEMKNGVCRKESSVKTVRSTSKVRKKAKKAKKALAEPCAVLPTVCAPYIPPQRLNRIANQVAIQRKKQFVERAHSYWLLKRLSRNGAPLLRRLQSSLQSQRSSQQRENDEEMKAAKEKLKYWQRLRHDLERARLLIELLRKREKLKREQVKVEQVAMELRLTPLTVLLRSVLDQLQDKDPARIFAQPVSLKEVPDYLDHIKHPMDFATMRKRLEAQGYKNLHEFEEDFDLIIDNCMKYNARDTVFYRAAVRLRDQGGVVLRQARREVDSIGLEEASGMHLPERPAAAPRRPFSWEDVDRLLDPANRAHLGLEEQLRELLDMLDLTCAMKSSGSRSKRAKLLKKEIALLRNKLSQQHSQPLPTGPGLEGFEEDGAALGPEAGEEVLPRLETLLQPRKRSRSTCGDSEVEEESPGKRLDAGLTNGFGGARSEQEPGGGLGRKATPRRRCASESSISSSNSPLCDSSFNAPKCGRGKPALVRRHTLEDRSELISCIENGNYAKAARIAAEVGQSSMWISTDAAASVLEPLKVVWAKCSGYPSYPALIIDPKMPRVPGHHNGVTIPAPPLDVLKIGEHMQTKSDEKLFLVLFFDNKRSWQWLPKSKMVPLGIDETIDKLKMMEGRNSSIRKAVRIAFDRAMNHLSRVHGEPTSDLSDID
Sequence of Histone acetyltransferase KAT2A (Q92830 whole entry, the tested form may be a part): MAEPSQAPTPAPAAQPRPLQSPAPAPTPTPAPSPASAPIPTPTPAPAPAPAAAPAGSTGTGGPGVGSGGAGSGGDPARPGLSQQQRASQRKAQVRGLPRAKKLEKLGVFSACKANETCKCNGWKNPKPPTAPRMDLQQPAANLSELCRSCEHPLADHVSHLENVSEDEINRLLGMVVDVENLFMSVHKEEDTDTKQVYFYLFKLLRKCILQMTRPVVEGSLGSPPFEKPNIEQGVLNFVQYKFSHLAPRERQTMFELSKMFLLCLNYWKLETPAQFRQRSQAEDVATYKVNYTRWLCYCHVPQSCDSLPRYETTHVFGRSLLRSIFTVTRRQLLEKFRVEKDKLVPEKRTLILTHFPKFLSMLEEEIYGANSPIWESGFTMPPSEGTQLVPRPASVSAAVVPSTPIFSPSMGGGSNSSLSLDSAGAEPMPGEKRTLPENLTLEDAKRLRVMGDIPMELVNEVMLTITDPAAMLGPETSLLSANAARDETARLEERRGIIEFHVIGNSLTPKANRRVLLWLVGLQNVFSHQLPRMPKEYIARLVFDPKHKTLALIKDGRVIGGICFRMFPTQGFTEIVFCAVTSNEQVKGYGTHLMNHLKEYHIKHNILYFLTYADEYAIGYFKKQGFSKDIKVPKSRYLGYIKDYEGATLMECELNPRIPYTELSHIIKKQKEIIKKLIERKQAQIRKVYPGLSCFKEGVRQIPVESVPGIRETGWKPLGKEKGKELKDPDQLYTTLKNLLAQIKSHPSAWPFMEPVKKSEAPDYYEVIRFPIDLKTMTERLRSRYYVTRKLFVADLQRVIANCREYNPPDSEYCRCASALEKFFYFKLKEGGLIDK
Sequence of Bromodomain and WD repeat-containing protein 1 (Q9NSI6 whole entry, the tested form may be a part): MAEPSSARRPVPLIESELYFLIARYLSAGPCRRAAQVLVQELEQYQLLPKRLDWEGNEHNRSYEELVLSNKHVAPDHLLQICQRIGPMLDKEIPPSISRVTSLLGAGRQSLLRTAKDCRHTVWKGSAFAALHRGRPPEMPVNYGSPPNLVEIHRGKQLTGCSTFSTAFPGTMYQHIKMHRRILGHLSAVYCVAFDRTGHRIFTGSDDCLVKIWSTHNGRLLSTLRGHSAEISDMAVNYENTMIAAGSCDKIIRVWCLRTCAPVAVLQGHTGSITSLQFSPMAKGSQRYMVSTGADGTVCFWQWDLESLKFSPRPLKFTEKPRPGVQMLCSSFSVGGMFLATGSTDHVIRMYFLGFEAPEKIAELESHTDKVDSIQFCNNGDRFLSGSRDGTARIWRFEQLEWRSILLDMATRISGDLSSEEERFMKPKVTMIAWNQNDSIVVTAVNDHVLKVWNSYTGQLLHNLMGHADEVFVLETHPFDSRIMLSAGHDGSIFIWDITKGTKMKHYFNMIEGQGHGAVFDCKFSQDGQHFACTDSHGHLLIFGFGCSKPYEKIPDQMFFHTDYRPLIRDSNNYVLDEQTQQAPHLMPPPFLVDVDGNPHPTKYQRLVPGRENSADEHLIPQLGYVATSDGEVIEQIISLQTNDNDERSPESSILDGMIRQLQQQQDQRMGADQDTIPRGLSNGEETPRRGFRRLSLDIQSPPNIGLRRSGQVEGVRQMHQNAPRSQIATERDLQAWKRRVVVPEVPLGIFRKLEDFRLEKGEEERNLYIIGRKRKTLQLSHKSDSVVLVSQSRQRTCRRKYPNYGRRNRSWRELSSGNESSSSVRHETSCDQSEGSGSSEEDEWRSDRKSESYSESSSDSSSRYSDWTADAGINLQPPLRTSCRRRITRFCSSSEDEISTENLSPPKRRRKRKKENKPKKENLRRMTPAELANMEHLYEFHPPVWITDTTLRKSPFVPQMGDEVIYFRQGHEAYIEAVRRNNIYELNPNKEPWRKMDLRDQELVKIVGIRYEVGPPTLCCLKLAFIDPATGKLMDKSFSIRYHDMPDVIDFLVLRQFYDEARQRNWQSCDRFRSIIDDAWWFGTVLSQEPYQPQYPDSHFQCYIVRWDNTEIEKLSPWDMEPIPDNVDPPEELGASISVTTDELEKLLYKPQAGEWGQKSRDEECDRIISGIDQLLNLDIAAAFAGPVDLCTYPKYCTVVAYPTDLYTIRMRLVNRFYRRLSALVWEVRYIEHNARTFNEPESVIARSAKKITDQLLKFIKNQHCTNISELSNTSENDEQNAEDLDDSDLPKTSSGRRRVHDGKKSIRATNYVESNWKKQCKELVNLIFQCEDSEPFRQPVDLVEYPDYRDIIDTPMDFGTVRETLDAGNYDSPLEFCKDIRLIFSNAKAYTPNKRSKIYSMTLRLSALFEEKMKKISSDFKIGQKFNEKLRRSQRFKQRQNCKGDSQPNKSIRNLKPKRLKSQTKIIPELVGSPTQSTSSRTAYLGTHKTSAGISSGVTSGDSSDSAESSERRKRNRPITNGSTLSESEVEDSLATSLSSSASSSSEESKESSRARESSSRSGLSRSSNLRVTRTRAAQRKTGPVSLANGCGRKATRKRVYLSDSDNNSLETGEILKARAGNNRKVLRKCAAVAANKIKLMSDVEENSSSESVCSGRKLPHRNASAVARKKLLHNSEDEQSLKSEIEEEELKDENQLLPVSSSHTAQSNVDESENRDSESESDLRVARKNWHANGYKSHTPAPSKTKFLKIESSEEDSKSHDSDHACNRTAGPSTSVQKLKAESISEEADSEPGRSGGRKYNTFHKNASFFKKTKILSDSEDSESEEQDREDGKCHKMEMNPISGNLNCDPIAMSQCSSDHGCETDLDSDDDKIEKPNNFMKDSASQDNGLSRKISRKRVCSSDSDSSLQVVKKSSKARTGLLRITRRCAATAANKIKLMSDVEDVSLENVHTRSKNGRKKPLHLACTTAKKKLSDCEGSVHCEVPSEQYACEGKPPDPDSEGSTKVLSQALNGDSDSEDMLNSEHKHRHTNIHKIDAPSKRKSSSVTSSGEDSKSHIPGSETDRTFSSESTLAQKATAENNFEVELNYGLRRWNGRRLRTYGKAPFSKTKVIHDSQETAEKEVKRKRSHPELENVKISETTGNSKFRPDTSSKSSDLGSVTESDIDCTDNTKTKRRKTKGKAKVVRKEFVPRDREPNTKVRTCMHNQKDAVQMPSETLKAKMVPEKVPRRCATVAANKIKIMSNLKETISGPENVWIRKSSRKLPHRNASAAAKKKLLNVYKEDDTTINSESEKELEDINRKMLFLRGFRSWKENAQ

pKd [1]: < 5.30 | pKd [2]: 8.68 | clearance [3]: 20.8 mL/min/kg | Selectivity Index (Homo sapiens [4]): > 50 | pKd [5]: 9.10 | pKd [6]: < 5.30 | Selectivity Index (Homo sapiens [7]): > 50 | Selectivity Index (Homo sapiens [8]): > 20 | Selectivity Index (Homo sapiens [9]): > 50 | Selectivity Index (Homo sapiens [10]): > 50 | Selectivity Index (Homo sapiens [11]): > 50 | pIC50 [12]: 5.41 | pKd [13]: 6.96 | pKd [14]: 8.70 | concentration at 6 h [15]: 3670 ng/g | pKd [16]: < 5.30 | pKd [17]: 9.31 | Selectivity Index (Homo sapiens [18]): > 50 | bioavailability [19]: 71.3% | pKd [20]: < 5.40 | pKd [21]: 9.28 | pKd [22]: < 5.30 | Selectivity Index (Homo sapiens [23]): > 20 | pKd [24]: 6.24 | Selectivity Index (Homo sapiens [25]): > 50 | Selectivity Index (Homo sapiens [26]): > 20 | Selectivity Index (Homo sapiens [27]): > 20 | Selectivity Index (Homo sapiens [28]): > 20
SMILES: COc1cc2c(cc1-c1c(C)noc1C)[nH]c1nc(C)nc(Nc3cc(C4CC4)nn3C)c12
inhibition in vivo at 50 mg/kg (RS4-11): 72.3%

— ChEMBL document CHEMBL4145654, “Structure-Based Discovery of CF53 as a Potent and Orally Bioavailable Bromodomain and Extra-Terminal (BET) Bromodomain Inhibitor” (J Med Chem, 2018)
